# Source: PubChem BioAssay AID651783 (The Scripps Research Institute Molecular Screening Center, 2012)
# The whole screen tested about 2,400 compounds, of which about 2,000 (83%) were called active.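 Rule for the calls: active = activation above a cutoff set at the run's mean compound activation plus 3 SD (cut at about 39% in these data); inactive = the rest.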 The set was probably picked from earlier hits. The list is a sample of the results.
# Molecular target: Trace amine-associated receptor 1 (Homo sapiens) (UniProt Q96RJ0)
# Assay: activators of TAAR1 calcium signal, triplicate retest – Fluo-8 calcium fluorescence, CHO RD-HGA16 cells, confirmation (AID 651783);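 note: promiscuous G-alpha-16 overexpression reroutes TAAR1 signalling from cAMP to calcium; peak fluorescence divided by basal pre-compound fluorescence per well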
# Details: CHO RD-HGA16 TAAR1, Fluo-8 calcium fluorescence; at 3 µM; hits give high values; scaled: DMSO 0%, maximal phenethylamine 100%
# Summary of the method: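 Controls: DMSO (low) and PEA EC100 (high); system: RD-HGA16 CHO cells co-expressing hTAAR1 and promiscuous Gα16; times: Fluo-8 dye loading 75 min 37 °C, then 30 min room temperature; detection: kinetic Fluo-8 calcium fluorescence over 140 s after basal; evaluation: % activation from max-to-basal fluorescence ratio, DMSO-to-PEA scaled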
# Trace amine-associated receptor 1 (Homo sapiens), sequence (Q96RJ0 whole entry, looked up): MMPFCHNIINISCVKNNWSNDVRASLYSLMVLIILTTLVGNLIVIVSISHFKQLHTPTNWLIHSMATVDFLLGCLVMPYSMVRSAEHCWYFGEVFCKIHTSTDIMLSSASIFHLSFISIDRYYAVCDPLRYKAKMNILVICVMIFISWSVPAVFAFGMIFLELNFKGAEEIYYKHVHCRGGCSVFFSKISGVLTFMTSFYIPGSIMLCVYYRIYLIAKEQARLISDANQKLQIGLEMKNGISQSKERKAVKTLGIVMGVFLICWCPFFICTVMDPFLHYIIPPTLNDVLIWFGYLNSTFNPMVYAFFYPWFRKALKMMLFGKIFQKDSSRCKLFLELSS
row,SMILES,activation
1,S=C(NCCc1ccccc1)N1CCn2cccc2C1c1ccncc1 (configuration not stated),95% (active)
2,O=C(CSc1nc(-c2ccco2)cc(C(F)(F)F)n1)NCc1cccs1,-0.49% (inactive)
3,COc1ccc(C(N)c2csc(NC(=O)Nc3cccc(C(F)(F)F)c3)n2)cc1 (configuration not stated),45.9% (active)
4,NC(c1ccccc1)c1csc(NC(=O)Nc2cccc(C(F)(F)F)c2)n1 (configuration not stated),61.4% (active)
5,Cc1ccc(NC(=O)CCN2CCc3ccccc3C2)cc1,88.5% (active)
6,CC(Oc1ccc2ccccc2c1)C(=O)NNC(=S)NC(=O)c1ccco1 (configuration not stated),76% (active)
7,N#Cc1ccc(OCCCN2CCC(C(O)(c3ccccc3)c3ccccc3)CC2)c(F)c1,36.6% (inactive)
8,Fc1ccc(NC(=S)N2CCc3[nH]c4ccccc4c3C2)cc1,32.8% (inactive)
9,CCc1c(-c2ccccc2OC)ncn1CCc1ccccc1OC,82.6% (active)
10,CCCc1cc(C(=O)Nc2ccc(C(=O)OC)cc2)cs1,1.29% (inactive)
11,Cc1cc(C)c2cc(C#N)c(N3CCNCC3)nc2c1,90.6% (active)
12,COc1cccc(N(CC(=O)N2CCc3ccccc3C2)S(C)(=O)=O)c1,63.4% (active)
13,CCCCCc1c(Cc2ccccc2)ncn1CCc1ccccc1OC,84.3% (active)
14,COc1cc(OC)c(-n2cc(-c3ccc(Cl)cc3)[nH]c2=O)cc1Cl,117% (active)
15,Nc1cc(OC(=O)c2ccccc2Br)nn1S(=O)(=O)c1ccccc1,59.1% (active)
16,COC(=O)c1[nH]c2cccc(C)c2c1NC(=O)CN1CCCc2ccccc21,68.9% (active)
17,Cc1ccn2c(=O)c(C(=O)NCCC3=CCCCC3)c(O)nc2c1,106% (active)
18,COc1ccc(C(=O)NC(=S)NNC(=O)c2c(-c3ccccc3)noc2C)cc1,93% (active)
19,Cc1ccccc1NC(=S)NC(=O)Cc1ccc(Cl)cc1,85.2% (active)
20,O=C(Nc1cccc(NC(=O)c2ccc(Br)cc2)c1)c1ccccc1,5.69% (inactive)
21,O=C(Nc1ccc(F)cc1)Nc1nnc([C@H]2C[C@H](O)[C@@H](CO)O2)s1,52.9% (active)
22,Nc1c(NCCc2ccccc2)c2ccccc2oc1=O,70.5% (active)
23,NC(=O)C1=C[C@H](c2csc3ccccc23)C[C@H](OCc2ccc(CO)cc2)O1,58.4% (active)
24,S=C(Nc1ccc(Br)cc1)NC1CCN(Cc2ccccc2)CC1,62.4% (active)
25,CC(=O)Oc1ccc(Cn2c(C)c(C(=O)NCc3ccc(C#N)cc3)sc2=O)cc1,113% (active)
26,CCC(C(=O)Nc1ccc(C(C)C)cc1)c1ccccc1 (configuration not stated),114% (active)

row,SMILES,activation
1,CSc1nc(N)c(C#N)c(-c2ccccc2Cl)c1C#N,58.5% (active)
2,CCCSc1nc2c(c(=O)n(C)c(=O)n2C)n1Cc1ccc(C)cc1,61% (active)
3,O=C1CCCN2N=C(SCC(=O)Nc3ccc(Br)cc3)SC2=N1,55.6% (active)
4,Nc1nonc1-n1nnc(C(=O)N/N=C/c2ccc(Cl)cc2)c1-c1ccc2c(c1)OCO2,142% (active)
5,S=C(NCCCc1cnc[nH]1)NCCCN(Cc1ccc(Cl)c(Cl)c1)c1ccc(Br)cn1,58% (active)
6,COc1cccc(-c2cnc(OC(C)(C)C)nc2OC(C)(C)C)c1,38.6% (active)
7,CN(C)CCCN(C(=O)c1ccc(S(=O)(=O)N2CCCCCC2)cc1)c1nc2ccc(Br)cc2s1,44% (active)
8,COc1ccc(Cl)cc1C(=O)NNC(=S)NC(=O)/C=C/c1ccco1,108% (active)
9,Cc1onc(-c2ccccc2)c1C(=O)NNC(=S)NC(=O)c1ccc(F)cc1,127% (active)
10,O=C(COC(=O)Cc1ccccc1F)NCCc1ccccc1,73% (active)
11,O=C(N[C@H](C(=O)N1CCC[C@H]1C(=O)NCCc1ccccc1Cl)c1ccccc1)c1ccccc1,83.6% (active)
12,O=C(Cc1ccc(Cl)cc1)NC(=S)Nc1ccccc1O,134% (active)
13,COc1ccc(NC(=O)C(=O)NCC(c2ccco2)N2CCc3ccccc3C2)cc1 (configuration not stated),40.5% (active)
14,O=C(Nc1ccncc1)Nc1ccc(F)cc1,83.6% (active)
15,O=[N+]([O-])c1cc(S(=O)(=O)NCCc2ccccn2)ccc1Cl,76.4% (active)
16,CCCCC(=O)NNC(=S)NC(=O)C(c1ccccc1)c1ccccc1,152% (active)
17,CN(C(=O)CN(CCO)CC(=O)N(C)C(C)(C)Cc1ccccc1)C(C)(C)Cc1ccccc1,101% (active)
18,O=C1C=C(c2ccc(Cl)cc2)C(=O)N1Nc1ccccc1,58.5% (active)
19,CCc1ccccc1S(=O)(=O)Cc1ccc(C(=O)NCCc2ccccc2)o1,78.3% (active)
20,CCCCCC(=O)NC(=S)NNC(=O)c1ccc([N+](=O)[O-])cc1,113% (active)
21,Cn1c(=O)c(=O)n(C)c2cc(S(=O)(=O)NCCc3ccccc3)ccc21,98.3% (active)
22,Cc1ccccc1-c1nc(CS(=O)(=O)CC(=O)N2CCc3ccccc3C2)c(C)o1,68.7% (active)
23,O=C(NCCc1ccccc1)C(=O)NCC1OCCN1S(=O)(=O)c1cccs1 (configuration not stated),70.4% (active)
24,O=C(/C=C/[C@H]1O[C@@H](n2cnc3c(NC(=O)c4ccccc4)ncnc32)[C@H](O)[C@@H]1O)NCc1ccccc1,0.79% (inactive)
25,CC(=O)Nc1ccccc1Sc1ccc2c3c(cccc13)C(=O)N(c1ccc(C)cc1)C2=O,-2.82% (inactive)
26,CCCC1CCC(=NNC(=S)NCCc2ccccc2)CC1 (configuration not stated),73.7% (active)
